Experimental data: PubChem BioAssay AID624104 (Broad Institute, 2012)
The source made the active and inactive calls.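 How the source made its calls: active means fitted curve reaches a 35% growth drop -35 below twice the top tested dose; inactive means activity in the wrong direction, or the rest.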

Key:
[1] = growth delay of efflux-deficient P. aeruginosa under iron chelation, dose response, PAK mexAB-OprM pump mutant, OD600, dry powder, set 2 (AID 624104); settings: P. aeruginosa PAK mexAB-oprM, EDDHA, OD600 growth, 28 h; at 100 µM (top of the series)
How it was run: (§1)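 Compound: series, final 15 nM to 100 µM / Test system: overnight bacterial culture diluted to OD600 0.05 as inoculum / Times: 28 h at 30 °C / Medium: succinate M9 medium, pH 7.0, containing 2 µM EDDHA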

[2] = tested on: P. aeruginosa PAK mexAB-oprM, EDDHA, OD600 growth, 28 h; assay: as above
How it was run: as §1

| SMILES | activity change, negative = growth inhibition [1] | AC35 [2] |
| --- | --- | --- |
| N#CC(c1ccc(C(F)(F)F)c(Cl)n1)c1ccccc1OC(F)(F)F (configuration not stated) | -25.9% (inactive) |  |
| N#CC(c1ccc(Cl)cc1)c1cccc(C(F)(F)F)n1 (configuration not stated) |  | 1.45 µM |
| N#CC(c1cccc(C(F)(F)F)n1)c1ccc(Cl)cc1F (configuration not stated) |  | 2.45 µM |
| CCCCC(C#N)c1ccc(Cl)cn1 (configuration not stated) |  | 42.3 µM |
| Clc1ccc(C(c2cccc(Cl)n2)c2nn[nH]n2)cc1 (configuration not stated) | 11.2% (inactive) |  |
| N#CC(c1ccc(Cl)cc1)c1ccccn1 (configuration not stated) |  | 5.72 µM |
| N#CC(c1cccc(Cl)n1)c1ccc(Cl)cc1F (configuration not stated) |  | 1.52 µM |
| COCCC(C#N)c1ccc(Cl)cc1 (configuration not stated) |  | 40.2 µM |
| CCCCC(C#N)c1ccc(F)cn1 (configuration not stated) |  | 18.7 µM |
| CN(C)CCCC(C#N)c1ccc(Cl)cc1 (configuration not stated) | -0.114% (inactive) |  |
| CN(C)CCCC(C#N)c1ccc(F)cc1 (configuration not stated) |  | 6.4 µM |
| COCCC(C#N)c1ccc(F)cc1 (configuration not stated) |  | 28.3 µM |
| CCCCC(c1ccc(Cl)cc1)c1nn[nH]n1 (configuration not stated) |  | 25.2 µM |
| N#CC(c1ccc(Cl)cc1)c1cccc(Cl)n1 (configuration not stated) |  | 1.97 µM |
| N#CC(c1ccc(F)cc1)c1cccc(Cl)n1 (configuration not stated) |  | 2.09 µM |
| COCCOCCC(C#N)c1ccc(Cl)cc1 (configuration not stated) | -10% (inactive) |  |
| N#CC1c2ccc(Cl)cc2CCc2cccnc21 (configuration not stated) |  | 32.8 µM |
| CCCCC(C#N)c1ccc(F)cc1 (configuration not stated) |  | 33.5 µM |
| N#Cc1cccc(C(C#N)c2ccc(F)cc2)n1 (configuration not stated) |  | 8.88 µM |
| COCCOCCC(C#N)c1ccc(F)cc1 (configuration not stated) |  | 5.24 µM |
| N#CC(c1ccc(F)cc1)c1cccc(C(F)(F)F)n1 (configuration not stated) |  | 0.839 µM |
| N#CC(c1ccc(Cl)cc1)c1ncccc1Cl (configuration not stated) |  | 0.923 µM |
